Target: Matrix metalloproteinase-14 (Homo sapiens, UniProt P50281)
Experiment: Inhibition of recombinant human MMP-14 using Mca-Lys-Pro-Leu-Gly-Leu-Dap(Dnp)-Ala-Arg-NH2 as substrate after 3 hrs by fluorometric assay
Conditions: not given
Summary of the method: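 MMP-14 catalytic domain, final 1.0 nM, preincubated with inhibitor for 3 h at 25 °C in Tris 50 mM pH 7.5, NaCl 150 mM, CaCl2 10 mM, Brij-35 0.05%, DMSO 1%. Substrate final 2 µM. Fluorescence (ex 325/em 400 nm) read every 15 s for 20 min. Duplicates; IC50 from the vi/vo equation.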

| IC50 [µM] | Structure (SMILES) |
| --- | --- |
| 50 | Cc1cc(C#N)ccc1N1CCN(S(=O)(=O)N[C@H](CCCNC(=O)OCc2ccccc2)C(=O)NO)CC1 |

Target: T1, Disintegrin and metalloproteinase domain-containing protein 10 (Homo sapiens, UniProt O14672)
T1 sequence (O14672 whole entry): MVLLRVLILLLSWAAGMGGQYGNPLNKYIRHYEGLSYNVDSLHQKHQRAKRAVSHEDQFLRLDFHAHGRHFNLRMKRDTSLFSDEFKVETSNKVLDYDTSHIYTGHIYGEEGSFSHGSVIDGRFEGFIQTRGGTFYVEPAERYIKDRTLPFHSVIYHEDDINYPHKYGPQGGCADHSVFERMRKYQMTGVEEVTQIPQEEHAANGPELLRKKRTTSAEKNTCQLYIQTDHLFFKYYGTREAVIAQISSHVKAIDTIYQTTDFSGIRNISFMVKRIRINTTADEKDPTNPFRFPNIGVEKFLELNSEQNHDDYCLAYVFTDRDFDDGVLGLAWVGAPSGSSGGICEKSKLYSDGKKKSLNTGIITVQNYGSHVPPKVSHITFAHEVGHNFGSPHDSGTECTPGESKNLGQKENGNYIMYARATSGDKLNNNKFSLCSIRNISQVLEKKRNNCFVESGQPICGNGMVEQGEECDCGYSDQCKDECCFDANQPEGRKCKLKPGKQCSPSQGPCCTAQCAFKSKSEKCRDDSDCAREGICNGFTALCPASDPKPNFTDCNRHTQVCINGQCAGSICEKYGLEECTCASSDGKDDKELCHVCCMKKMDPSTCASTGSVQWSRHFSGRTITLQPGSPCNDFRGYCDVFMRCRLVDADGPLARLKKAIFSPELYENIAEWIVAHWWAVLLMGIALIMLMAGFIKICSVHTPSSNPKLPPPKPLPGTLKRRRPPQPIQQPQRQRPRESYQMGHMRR
Experiment: Inhibition of recombinant human ADAM-10 using Mca-Lys-Pro-Leu-Gly-Leu-Dap(Dnp)-Ala-Arg-NH2 as substrate after 1 hr by fluorometric assay
Conditions: not given
Summary of the method: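 Recombinant human ADAM-10, final 20 nM, preincubated with inhibitor for 1 h at 37 °C in Tris 25 mM pH 9, ZnCl2 25 µM, Brij-35 0.005%. Substrate final 10 µM. Fluorescence (ex 325/em 400 nm) read every 15 s for 20 min. Duplicates; IC50 from vi/vo = 1/(1+[I]/IC50).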

| IC50 [µM] | Structure (SMILES) |
| --- | --- |
| 0.0092 | Cc1cc(C#N)ccc1N1CCN(S(=O)(=O)N[C@H](CCCNC(=O)OCc2ccccc2)C(=O)NO)CC1 |

Target: T2, Disintegrin and metalloproteinase domain-containing protein 17 (Homo sapiens, UniProt P78536)
T2 sequence (P78536 whole entry, the tested form may be a part): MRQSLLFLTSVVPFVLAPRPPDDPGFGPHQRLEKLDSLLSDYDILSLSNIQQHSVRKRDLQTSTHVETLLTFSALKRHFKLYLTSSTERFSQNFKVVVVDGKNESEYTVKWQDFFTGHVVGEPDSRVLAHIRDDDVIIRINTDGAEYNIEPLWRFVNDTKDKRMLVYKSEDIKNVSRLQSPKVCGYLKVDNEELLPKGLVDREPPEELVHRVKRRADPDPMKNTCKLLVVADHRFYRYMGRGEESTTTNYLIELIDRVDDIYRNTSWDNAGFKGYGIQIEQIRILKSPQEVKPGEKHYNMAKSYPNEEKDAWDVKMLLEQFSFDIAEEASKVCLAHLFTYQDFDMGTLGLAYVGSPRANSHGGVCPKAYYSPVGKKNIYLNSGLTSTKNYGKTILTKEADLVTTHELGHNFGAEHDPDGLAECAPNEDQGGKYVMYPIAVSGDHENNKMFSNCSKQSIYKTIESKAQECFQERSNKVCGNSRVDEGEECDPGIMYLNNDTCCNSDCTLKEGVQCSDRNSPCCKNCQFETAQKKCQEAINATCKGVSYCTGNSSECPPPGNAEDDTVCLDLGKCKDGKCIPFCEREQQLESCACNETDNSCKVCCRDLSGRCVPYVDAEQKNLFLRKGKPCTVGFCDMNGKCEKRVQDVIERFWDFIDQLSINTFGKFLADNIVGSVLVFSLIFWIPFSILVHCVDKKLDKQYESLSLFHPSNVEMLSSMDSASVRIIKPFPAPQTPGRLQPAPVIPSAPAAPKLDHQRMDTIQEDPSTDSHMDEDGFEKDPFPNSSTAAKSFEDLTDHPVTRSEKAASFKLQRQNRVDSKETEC
Experiment: Inhibition of recombinant human ADAM-17 using Mca-Lys-Pro-Leu-Gly-Leu-Dap(Dnp)-Ala-Arg-NH2 as substrate after 30 mins by fluorometric assay
Conditions: not given
Summary of the method: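 Recombinant human ADAM-17, final 5 nM, preincubated with inhibitor for 30 min at 37 °C in Tris 25 mM pH 9, ZnCl2 25 µM, Brij-35 0.005%. Substrate final 2 µM. Fluorescence (ex 325/em 400 nm) read every 15 s for 20 min. Duplicates; IC50 from vi/vo = 1/(1+[I]/IC50).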

| IC50 [µM] | Structure (SMILES) |
| --- | --- |
| 0.09 | Cc1cc(C#N)ccc1N1CCN(S(=O)(=O)N[C@H](CCCNC(=O)OCc2ccccc2)C(=O)NO)CC1 |

Target: Matrix metalloproteinase-9 (Homo sapiens, UniProt P14780)
Sequence (P14780 whole entry): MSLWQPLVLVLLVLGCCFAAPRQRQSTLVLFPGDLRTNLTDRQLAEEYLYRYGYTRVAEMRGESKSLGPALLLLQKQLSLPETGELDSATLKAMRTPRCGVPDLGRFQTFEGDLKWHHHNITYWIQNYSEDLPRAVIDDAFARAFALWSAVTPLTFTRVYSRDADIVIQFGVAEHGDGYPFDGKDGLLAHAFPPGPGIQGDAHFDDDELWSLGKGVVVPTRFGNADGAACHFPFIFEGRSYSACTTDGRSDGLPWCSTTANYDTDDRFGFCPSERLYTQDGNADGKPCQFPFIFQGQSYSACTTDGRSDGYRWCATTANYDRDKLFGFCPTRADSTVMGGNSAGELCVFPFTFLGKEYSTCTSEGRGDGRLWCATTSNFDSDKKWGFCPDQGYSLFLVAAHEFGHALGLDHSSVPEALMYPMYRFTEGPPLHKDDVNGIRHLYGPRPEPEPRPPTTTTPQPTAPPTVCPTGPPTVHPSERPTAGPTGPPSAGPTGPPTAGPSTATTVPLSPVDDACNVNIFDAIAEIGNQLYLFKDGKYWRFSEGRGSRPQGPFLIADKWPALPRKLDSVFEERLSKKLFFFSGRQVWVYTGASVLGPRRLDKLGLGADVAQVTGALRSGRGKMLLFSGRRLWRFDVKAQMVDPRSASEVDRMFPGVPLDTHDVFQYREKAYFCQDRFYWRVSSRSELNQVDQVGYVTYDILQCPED
Experiment: Inhibition of recombinant human MMP-9 using Mca-Lys-Pro-Leu-Gly-Leu-Dap(Dnp)-Ala-Arg-NH2 as substrate after 3 hrs by fluorometric assay
Conditions: not given
Summary of the method: (§1)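 Pro-MMPs were activated with APMA: MMP-1 2 mM for 2 h, MMP-2 2 mM for 1 h, MMP-9 1 mM for 1 h, all at 37 °C. Final enzyme: MMP-1 2.0 nM, MMP-2 0.56 nM, MMP-9 1.3 nM. Enzyme was preincubated with inhibitor for 3 h at 25 °C in Tris 50 mM pH 7.5, NaCl 150 mM, CaCl2 10 mM, Brij-35 0.05%, DMSO 1%. Substrate final 2 µM. Fluorescence (ex 325/em 400 nm) read every 15 s for 20 min. Duplicates; IC50 from vi/vo = 1/(1+[I]/IC50).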

| IC50 [µM] | Structure (SMILES) |
| --- | --- |
| 4.5 | Cc1cc(C#N)ccc1N1CCN(S(=O)(=O)N[C@H](CCCNC(=O)OCc2ccccc2)C(=O)NO)CC1 |

Target: 72 kDa type IV collagenase (Homo sapiens, UniProt P08253)
Sequence (P08253 whole entry): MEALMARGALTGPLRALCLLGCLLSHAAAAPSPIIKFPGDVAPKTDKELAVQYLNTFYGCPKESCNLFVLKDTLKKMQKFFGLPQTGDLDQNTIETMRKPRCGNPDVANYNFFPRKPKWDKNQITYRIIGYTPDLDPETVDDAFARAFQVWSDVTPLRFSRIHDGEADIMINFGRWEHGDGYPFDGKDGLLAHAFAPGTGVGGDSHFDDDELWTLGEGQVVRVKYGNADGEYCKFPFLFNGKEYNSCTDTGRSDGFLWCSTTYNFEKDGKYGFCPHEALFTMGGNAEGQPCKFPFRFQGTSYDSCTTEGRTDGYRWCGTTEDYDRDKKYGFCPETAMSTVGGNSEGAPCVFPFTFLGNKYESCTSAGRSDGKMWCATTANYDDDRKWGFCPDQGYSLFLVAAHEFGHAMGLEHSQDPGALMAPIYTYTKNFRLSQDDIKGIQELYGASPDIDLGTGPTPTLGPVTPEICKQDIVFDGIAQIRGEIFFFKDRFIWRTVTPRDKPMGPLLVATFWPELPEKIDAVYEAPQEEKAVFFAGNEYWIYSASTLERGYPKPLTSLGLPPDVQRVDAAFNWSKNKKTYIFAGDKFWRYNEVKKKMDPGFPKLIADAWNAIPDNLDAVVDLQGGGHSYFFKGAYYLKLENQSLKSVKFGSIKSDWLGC
Experiment: Inhibition of recombinant human MMP-2 using Mca-Lys-Pro-Leu-Gly-Leu-Dap(Dnp)-Ala-Arg-NH2 as substrate after 3 hrs by fluorometric assay
Conditions: not given
Summary of the method: as §1

| IC50 [µM] | Structure (SMILES) |
| --- | --- |
| 0.37 | Cc1cc(C#N)ccc1N1CCN(S(=O)(=O)N[C@H](CCCNC(=O)OCc2ccccc2)C(=O)NO)CC1 |

Target: T3, Interstitial collagenase (Homo sapiens, UniProt P03956)
T3 sequence (P03956 whole entry): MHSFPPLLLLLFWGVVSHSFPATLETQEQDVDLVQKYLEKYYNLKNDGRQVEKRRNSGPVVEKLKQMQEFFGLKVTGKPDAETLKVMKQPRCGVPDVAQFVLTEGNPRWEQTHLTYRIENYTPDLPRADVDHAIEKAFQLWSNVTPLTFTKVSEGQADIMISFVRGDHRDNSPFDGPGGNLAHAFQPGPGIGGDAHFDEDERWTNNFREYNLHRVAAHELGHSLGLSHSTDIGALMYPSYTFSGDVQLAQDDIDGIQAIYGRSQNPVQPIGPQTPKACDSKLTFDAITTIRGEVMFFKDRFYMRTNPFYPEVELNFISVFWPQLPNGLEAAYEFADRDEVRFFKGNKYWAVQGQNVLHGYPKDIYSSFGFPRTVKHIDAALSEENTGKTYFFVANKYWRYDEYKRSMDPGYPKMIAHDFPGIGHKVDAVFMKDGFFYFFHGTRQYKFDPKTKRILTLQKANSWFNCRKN
Experiment: Inhibition of human MMP-1 using Mca-Lys-Pro-Leu-Gly-Leu-Dap(Dnp)-Ala-Arg-NH2 as substrate after 3 hrs by fluorometric assay
Conditions: not given
Summary of the method: as §1

| IC50 [µM] | Structure (SMILES) |
| --- | --- |
| > 200 | Cc1cc(C#N)ccc1N1CCN(S(=O)(=O)N[C@H](CCCNC(=O)OCc2ccccc2)C(=O)NO)CC1 |

Test system: not listed separately
Experiment: Cytotoxicity against human KM-H2 cells assessed as cell viability at 10 uM after 72 to 96 hrs by JC-1 staining-based fluorescence assay
Conditions: read-out: Activity
Summary of the method: (§2)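 HL cell lines from DSMZ exposed to inhibitor at 10 µM for 72 and 96 h. Viability read as mitochondrial potential by staining with the dual-emission fluorescent probe JC-1.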

| Structure (SMILES) | viability at 10 µM [%] |
| --- | --- |
| Cc1cc(C#N)ccc1N1CCN(S(=O)(=O)N[C@H](CCCNC(=O)OCc2ccccc2)C(=O)NO)CC1 | > 96 |

Test system: not listed separately
Experiment: Cytotoxicity against human L428 cells assessed as cell viability at 10 uM after 72 to 96 hrs by JC-1 staining-based fluorescence assay
Parameters: species or system L-428
Conditions: read-out: Activity
Summary of the method: as §2

| Structure (SMILES) | viability at 10 µM [%] |
| --- | --- |
| Cc1cc(C#N)ccc1N1CCN(S(=O)(=O)N[C@H](CCCNC(=O)OCc2ccccc2)C(=O)NO)CC1 | > 96 |

Test system: not listed separately
Experiment: Cytotoxicity against human L540 cells assessed as cell viability at 10 uM after 72 to 96 hrs by JC-1 staining-based fluorescence assay
Parameters: species or system L-540
Conditions: read-out: Activity
Summary of the method: as §2

| Structure (SMILES) | viability at 10 µM [%] |
| --- | --- |
| Cc1cc(C#N)ccc1N1CCN(S(=O)(=O)N[C@H](CCCNC(=O)OCc2ccccc2)C(=O)NO)CC1 | > 96 |

Target: T1, Disintegrin and metalloproteinase domain-containing protein 10
Experiment: Inhibition of ADAM-10 in human KM-H2 cells assessed as reduction in pervanadate-induced soluble ULBP3 shedding after 24 hrs by ELISA
Type: cell-based
Conditions: not given
Summary of the method: (§3)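 Supernatants collected before and after 24 h inhibitor exposure, 10 to 0.1 µM. 100 µM sodium orthovanadate was activated to pervanadate with 100 µM H2O2 and added for 40 min before harvest. Soluble ULBP3 or ALCAM measured by ELISA.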

| IC50 [µM] | Structure (SMILES) |
| --- | --- |
| 10 | Cc1cc(C#N)ccc1N1CCN(S(=O)(=O)N[C@H](CCCNC(=O)OCc2ccccc2)C(=O)NO)CC1 |

Target: T1, Disintegrin and metalloproteinase domain-containing protein 10
Experiment: Inhibition of ADAM-10 in human KM-H2 cells assessed as reduction in pervanadate-induced soluble MICB shedding after 24 hrs by ELISA
Type: cell-based
Conditions: not given
Summary of the method: (§4)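 Supernatants taken from HL cultures before and after 24 h inhibitor exposure, 10 to 0.1 µM. 100 µM sodium orthovanadate was activated to pervanadate with 100 µM H2O2 and added for 40 min before harvest. Soluble MIC-B measured by ELISA against a MIC-B/Fc chimera standard curve. The DMSO+pervanadate supernatant was set as 100% shedding. Triplicate wells, 3 independent experiments.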

| IC50 [µM] | Structure (SMILES) |
| --- | --- |
| 7 | Cc1cc(C#N)ccc1N1CCN(S(=O)(=O)N[C@H](CCCNC(=O)OCc2ccccc2)C(=O)NO)CC1 |

Target: T2, Disintegrin and metalloproteinase domain-containing protein 17
Experiment: Inhibition of ADAM-17 in human KM-H2 cells assessed as reduction in pervanadate-induced soluble ALCAM shedding after 24 hrs by ELISA
Type: cell-based
Conditions: not given
Summary of the method: as §3

| IC50 [µM] | Structure (SMILES) |
| --- | --- |
| 1 | Cc1cc(C#N)ccc1N1CCN(S(=O)(=O)N[C@H](CCCNC(=O)OCc2ccccc2)C(=O)NO)CC1 |

Target: T1, Disintegrin and metalloproteinase domain-containing protein 10
Experiment: Inhibition of ADAM-10 in human L428 cells assessed as reduction in pervanadate-induced soluble ULBP3 shedding after 24 hrs by ELISA
Type: cell-based, L-428
Conditions: not given
Summary of the method: as §3

| IC50 [µM] | Structure (SMILES) |
| --- | --- |
| 10 | Cc1cc(C#N)ccc1N1CCN(S(=O)(=O)N[C@H](CCCNC(=O)OCc2ccccc2)C(=O)NO)CC1 |

Target: T1, Disintegrin and metalloproteinase domain-containing protein 10
Experiment: Inhibition of ADAM-10 in human L428 cells assessed as reduction in pervanadate-induced soluble MICB shedding after 24 hrs by ELISA
Type: cell-based, L-428
Conditions: not given
Summary of the method: as §4

| IC50 [µM] | Structure (SMILES) |
| --- | --- |
| 7 | Cc1cc(C#N)ccc1N1CCN(S(=O)(=O)N[C@H](CCCNC(=O)OCc2ccccc2)C(=O)NO)CC1 |

Target: T2, Disintegrin and metalloproteinase domain-containing protein 17
Experiment: Inhibition of ADAM-17 in human L428 cells assessed as reduction in pervanadate-induced soluble ALCAM shedding after 24 hrs by ELISA
Type: cell-based, L-428
Conditions: not given
Summary of the method: as §3

| IC50 [µM] | Structure (SMILES) |
| --- | --- |
| 1 | Cc1cc(C#N)ccc1N1CCN(S(=O)(=O)N[C@H](CCCNC(=O)OCc2ccccc2)C(=O)NO)CC1 |

Target: T1, Disintegrin and metalloproteinase domain-containing protein 10
Experiment: Inhibition of ADAM-10 in human L540 cells assessed as reduction in pervanadate-induced soluble ULBP3 shedding after 24 hrs by ELISA
Type: cell-based, L-540
Conditions: not given
Summary of the method: as §3

| IC50 [µM] | Structure (SMILES) |
| --- | --- |
| 10 | Cc1cc(C#N)ccc1N1CCN(S(=O)(=O)N[C@H](CCCNC(=O)OCc2ccccc2)C(=O)NO)CC1 |

Target: T1, Disintegrin and metalloproteinase domain-containing protein 10
Experiment: Inhibition of ADAM-10 in human L540 cells assessed as reduction in pervanadate-induced soluble MICB shedding after 24 hrs by ELISA
Type: cell-based, L-540
Conditions: not given
Summary of the method: as §4

| IC50 [µM] | Structure (SMILES) |
| --- | --- |
| 12 | Cc1cc(C#N)ccc1N1CCN(S(=O)(=O)N[C@H](CCCNC(=O)OCc2ccccc2)C(=O)NO)CC1 |

From ChEMBL document CHEMBL3769331, “Discovery of a new selective inhibitor of A Disintegrin And Metalloprotease 10 (ADAM-10) able to reduce the shedding of NKG2D ligands in Hodgkin's lymphoma cell models” (Eur J Med Chem, 2016)
